Experimental data reported in ChEMBL document CHEMBL1146145, “Isobrassinin and its analogues: novel types of antiproliferative agents” (Bioorg Med Chem Lett, 2006).

Columns and labels:
Settings in all cases: read-out: Inhibition
[1] = Cytotoxicity against human HeLa cells at 30 uM; format: cell-based
Outline: (§1)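 MTT assay. Human HeLa (cervix adenocarcinoma), MCF7 (breast adenocarcinoma) and A431 (squamous skin carcinoma) cells were grown in minimal essential medium with 10% foetal bovine serum, antibiotic–antimycotic agents and non-essential amino acids, then seeded in 96-well plates. On day 2 the medium was replaced with compound-containing medium (DMSO final ≤0.1%). Exposure lasted 72 h, followed by 4 h MTT and DMSO solubilization of the formazan.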

[2] = Cytotoxicity against human MCF7 cells at 30 uM; format: cell-based; outline: as §1
[3] = Cytotoxicity against human A431 cells at 30 uM; format: cell-based, A-431; outline: as §1

SMILES	cytotoxicity at 30 µM [1]	cytotoxicity at 30 µM [2]	cytotoxicity at 30 µM [3]
S=C(NCc1cc2ccccc2[nH]1)SCc1ccccc1	76.1%	89%	70.7%
S=C(NCc1cc2ccccc2[nH]1)Nc1ccccc1	50%	57.4%	45.7%
c1ccc(CSC2=NCc3[nH]c4ccccc4c3S2)cc1	45.8%	37.3%	
CNC(=S)NCc1cc2ccccc2[nH]1	< 10%	< 10%	< 10%
CSC(=S)NCc1c[nH]c2ccccc12 [BRASSININ]	25.2%	21.5%	
CSC(=S)NCc1cc2ccccc2[nH]1 [ISOBRASSININ]	83.6%	86.2%	78.6%
CSC1=NCc2[nH]c3ccccc3c2S1 [ISOCYCLOBRASSININ]	44.5%	< 10%	< 10%
